Assay outcomes from PubChem BioAssay.
RGS4 act = RGS4 potentiators or activators, primary screen, cell-based, HEK293 M3R inducible RGS4, calcium flux. carbachol calcium flux Fluo4; hits give low values. B-score at 10 µM. 310,000 tested, 0.92% active;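 active = B-score of the integrated calcium signal more than 4 SD below the library mean, with starting fluorescence not abnormally high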;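 note: negative B-score means reduced calcium response which marks RGS4 activation or potentiation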
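Material: Inducible-RGS4 HEK293 cells carrying M3 receptor; also added: carbachol at ECmax as muscarinic agonist stimulus; incubation: compound preincubation 20 min at room temperature before agonist; signal: Fluo4-AM (2 µM) calcium-flux fluorescence, kinetic read; measure: integrated calcium ratio converted to B score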
MrgX1 ag = agonists of human MrgX1 receptor, primary screen, HEK293 cells, Fluo-4 calcium flux | Mas-related G-protein coupled receptor member X1 (Homo sapiens), Q96LB2 | Fluo-4 calcium fluorescence, agonist mode; hits give high values | B-score at 10 µM | 310,000 tested, 0.44% active | AID 588627, 2011;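 active = calcium response B-score plate-corrected fluorescence ratio at least 3 library SD, with starting fluorescence B-score inside 5 SD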
Target sequence (Q96LB2 whole entry, looked up): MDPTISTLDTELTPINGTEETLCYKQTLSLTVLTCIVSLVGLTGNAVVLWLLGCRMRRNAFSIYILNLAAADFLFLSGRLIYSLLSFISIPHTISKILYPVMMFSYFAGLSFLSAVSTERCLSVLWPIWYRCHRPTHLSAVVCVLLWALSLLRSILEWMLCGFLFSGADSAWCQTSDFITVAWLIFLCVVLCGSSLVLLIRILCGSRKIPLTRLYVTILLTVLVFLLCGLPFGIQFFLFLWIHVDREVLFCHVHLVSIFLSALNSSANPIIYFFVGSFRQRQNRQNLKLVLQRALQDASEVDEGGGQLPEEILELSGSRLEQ
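System – MrgX1-expressing HEK293 cells · Incubation – cells plated overnight, dye loaded 0.5 h 37 °C, 0.5 h room temperature · Technique – kinetic Fluo-4 NW fluorescence of intracellular calcium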
MrgX1 antagonist = antagonists of human MrgX1 receptor, primary screen, HEK293 cells, Fluo-4 calcium flux | Mas-related G-protein coupled receptor member X1 (Homo sapiens), Q96LB2 | 310,000 tested, 1.3% active | AID 588676, 2011 | B-score at 10 µM | BAM8-22 antagonism; hits give low values;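 active = calcium-response B-score plate-corrected more than 3 library SD below zero, starting fluorescence within 5 deviations, no agonist response on first addition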;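 note: peak minus trough fluorescence over baseline after final BAM8-22 challenge near maximal dose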
MrgX1 PAM = positive allosteric modulators of MrgX1, primary screen, HEK293 cells, Fluo-4 calcium flux; Mas-related G-protein coupled receptor member X1 (Homo sapiens), Q96LB2; FDSS; hits give high values; B-score at 10 µM; 310,000 tested, 0.63% active;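 active = plate-corrected calcium response at least 3 library SD above typical, normal starting fluorescence, not activating the receptor alone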;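 note: compound read alongside a low EC10 to EC30 dose of BAM8-22 agonist; peak minus trough fluorescence over baseline measured at the second addition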
RGS4 block = RGS4 inhibitors, primary screen, cell-based, HEK293 M3R inducible RGS4, calcium flux | Regulator of G-protein signaling 4 (Homo sapiens), P49798 | Fluo-4 calcium flux; hits give high values; triggered by carbachol at its EC20 | B-score at 10 µM | 310,000 tested, 0.45% active | AID 463165, 2010;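 active = B-score, a plate-corrected calcium signal, over three deviations above library mean, with baseline fluorescence within five deviations of library mean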;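 note: RGS4 expression induced by doxycycline in cells with stable M3 receptor; B-score is computed from the integrated fluorescence ratio over baseline after carbachol; higher B-score means a larger calcium signal and so more RGS4 inhibition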
Target sequence (P49798 whole entry, looked up): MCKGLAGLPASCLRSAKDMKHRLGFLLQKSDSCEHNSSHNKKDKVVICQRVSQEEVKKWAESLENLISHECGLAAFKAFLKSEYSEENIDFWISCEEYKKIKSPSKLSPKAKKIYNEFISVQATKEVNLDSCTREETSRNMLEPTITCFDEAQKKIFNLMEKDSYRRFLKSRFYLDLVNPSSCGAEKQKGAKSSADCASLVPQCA
MrgX1 ant reconf = MrgX1 receptor antagonists, duplicate retest, confirmation, HEK293 cells, Fluo-4 calcium flux; shares compounds with MrgX1 antagonist; BAM8-22 calcium flux; hits give low values; remaining BAM8-22 calcium response % of control (hits give low values), % at 10 µM; 2,300 tested, 19% active; AID 602420, 2012;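 active = remaining agonist calcium response no higher than 100% minus 3 SD of agonist-only control wells, with starting fluorescence near control levels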;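 note: agonist BAM8-22 given at a near maximal EC90 to ECmax level; peak minus minimum fluorescence divided by baseline after agonist addition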
HEK293 Ca flux = nonspecific calcium signal in parental HEK293, confirmation, counter-screen for MrgX1 antagonist project, parental HEK293 cells, Fluo-4 calcium flux. 4,000 tested, 2% active. Fluo-4 calcium fluorescence, FDSS. AID 624111, 2012. fluorescence ratio F(max-min)/F0 at 10 µM. shares compounds with MrgX1 antagonist;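 active = duplicate-averaged calcium fluorescence ratio at least three times the standard deviation of buffer wells, a nonspecific response in parental cells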
HEK293 Ca counter = calcium response in parental HEK293 cells, primary screen, counter-screen for MrgX1 allosteric activator project, cell-based, Fluo-4 calcium flux, duplicate. shares compounds with MrgX1 antagonist. Fluo-4 fluorescence ratio; hits give high values. fluorescence ratio F(max-min)/F0 at 10 µM. 4,000 tested, 0.4% active. AID 624114, 2012;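 active = calcium fluorescence ratio, averaged over duplicates, at least 3 SD of the buffer-well ratio, meaning a nonspecific response in receptor-free cells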;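 note: untransfected parental HEK293 lacking MrgX1 used as counterscreen for MrgX1 allosteric activators; fluorescence change taken during the second addition on a kinetic imager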
HEK293 Ca cntr2 = calcium response in parental HEK293 cells, primary screen, counter-screen for MrgX1 agonist project, cell-based, Fluo-4 calcium flux, duplicate, agonist mode; shares compounds with MrgX1 antagonist; Fluo-4 calcium fluorescence (FDSS); hits give high values; fluorescence ratio F(max-min)/F0 at 10 µM; 4,000 tested, 8.7% active;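 active = calcium fluorescence ratio at least three times the spread of buffer wells, meaning a non-specific response in parental cells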
Each line names hits and unclear results; the compound was inactive in the other large screens (follow-up assays come after a bar, where shown). Only some compounds are listed: those with a hit (about 3.5% of all), similar ones and a draw of the others.

CC(=O)c1ccc(NC(=O)c2cnn3c(C(F)F)cc(C4CC4)nc23)cc1	MrgX1 antagonist -5 | MrgX1 ant reconf inactive | HEK293 Ca flux inactive | HEK293 Ca counter inactive | HEK293 Ca cntr2 inactive
COc1cccc(N2C(=O)C3NN=C(C(=O)CN4C(=O)c5ccccc5C4=O)C3C2=O)c1 (centres undefined)	none
Cc1noc(C)c1COC(=O)c1cccnc1Cl	none
CCN(CC)CC(O)Cn1c(C)c(-c2ccccc2)c2cc([N+](=O)[O-])ccc21 (centres undefined)	none
O=C(O)c1cccc(NC(=S)NC(=O)c2ccc(-c3ccc(Cl)cc3)o2)c1	none
COC(=O)c1sccc1N(C)S(C)(=O)=O	none
O=C(C1CCC1)N1CCc2cc(S(=O)(=O)NC3CCCC3)ccc21	none
Nc1ncnc2c1ncn2[C@@H]1O[C@H](CO)[C@@H](O)[C@@H]1O	none
CCn1c(SCC(=O)c2ccc3c(c2)OCCO3)nnc1C(C)C	MrgX1 antagonist -4.7 (no result: RGS4 act, RGS4 block) | MrgX1 ant reconf inactive | HEK293 Ca flux inactive | HEK293 Ca counter inactive | HEK293 Ca cntr2 inactive
O/C=c1\ccc2cccc3nc(C(F)(F)F)nc1c23	none
CC(C)c1cc2c(c(O)c1O)[C@@]13CCCC(C)(C)C1CC2OC3=O (some centres undefined)	MrgX1 antagonist -4.5 | MrgX1 ant reconf 76% | HEK293 Ca flux inactive | HEK293 Ca counter inactive | HEK293 Ca cntr2 inactive
O=C(CCn1ccc2cc(S(=O)(=O)N3CCCC3)ccc21)NCc1cccc(F)c1	none
CCOC(=O)Cc1nnc(Nc2cccc(O)c2)c2ccccc12	MrgX1 antagonist -6.32 | MrgX1 ant reconf inactive | HEK293 Ca flux inactive | HEK293 Ca counter inactive | HEK293 Ca cntr2 inactive
O=C(NCC1CCCN1S(=O)(=O)c1ccccc1)C(=O)NC1CC1 (centres undefined)	MrgX1 antagonist -4.6 | MrgX1 ant reconf inactive | HEK293 Ca flux inactive | HEK293 Ca counter inactive | HEK293 Ca cntr2 inactive
CCOc1cnc(-c2ccc(OC)cc2)o1	MrgX1 antagonist -4.6 | MrgX1 ant reconf inactive | HEK293 Ca flux inactive | HEK293 Ca counter inactive | HEK293 Ca cntr2 inactive
O=S(=O)(c1ccc(F)cc1)N1CCC(N2CCCCCC2)CC1	MrgX1 antagonist -11 | MrgX1 ant reconf inactive | HEK293 Ca flux inactive | HEK293 Ca counter inactive | HEK293 Ca cntr2 inactive
CCSc1nsc(NC(=O)Nc2cccc(F)c2)n1	MrgX1 antagonist -7.37 | MrgX1 ant reconf 78.0% | HEK293 Ca flux inactive | HEK293 Ca counter inactive | HEK293 Ca cntr2 inactive
CCn1c(=S)sc2c(=O)n(CC(=O)Nc3ccc(Cl)cc3)c(C)nc21	none
CC[C@H](C)[C@@H](C(=O)NCCCCCCCCCCC(=O)N1CCN(C(=O)OC(C)(C)C)CC1)n1cc(CCCCN=C(NC(=O)OC(C)(C)C)NC(=O)OC(C)(C)C)nn1	none (no result: RGS4 act, RGS4 block)
O=C(Oc1ccc(-c2nnco2)cc1)N1CCOCC1	MrgX1 antagonist -5.04 | MrgX1 ant reconf inactive | HEK293 Ca flux inactive | HEK293 Ca counter inactive | HEK293 Ca cntr2 inactive
CN(C)C/C=C(\c1ccc(Br)cc1)c1cccnc1	MrgX1 antagonist -4.92 (no result: RGS4 act, RGS4 block) | MrgX1 ant reconf inactive | HEK293 Ca flux inactive | HEK293 Ca counter inactive | HEK293 Ca cntr2 inactive
COC(=O)CP(=O)(c1ccccc1)c1ccccc1	none
COc1cccc(CN2CCC(C(=O)N3CCN(c4ccccc4F)CC3)CC2)c1OC	MrgX1 antagonist -9.2 | MrgX1 ant reconf inactive | HEK293 Ca flux inactive | HEK293 Ca counter inactive | HEK293 Ca cntr2 inactive
Cc1ccc(C)c(N2CC(O)(c3cccs3)[N+]3=C2CCCC3)c1 (centres undefined)	none
CCC(C(=O)NC1CCCCC1)n1c2ccccc2c2nc(=O)cc(C)n21 (centres undefined)	none
Cn1ccs/c1=N\S(=O)(=O)c1ccc(F)cc1	MrgX1 antagonist -5 | MrgX1 ant reconf inactive | HEK293 Ca flux inactive | HEK293 Ca counter inactive | HEK293 Ca cntr2 inactive
O=C(OCc1nnc(-c2ccccc2)o1)C1CC(=O)N(Cc2ccco2)C1 (centres undefined)	MrgX1 antagonist -5 | MrgX1 ant reconf inactive | HEK293 Ca flux inactive | HEK293 Ca counter inactive | HEK293 Ca cntr2 inactive
Cc1ccccc1-n1c(C)nnc1SCc1cc(=O)oc2ccc3ccccc3c12	none
CCC(C)C(NC(=O)OC(C)(C)C)C(=O)NC(C)C(N)=O (centres undefined)	none
O=C(NC1CCCCCCC1)c1ccc(Br)o1	MrgX1 antagonist -4.7 | MrgX1 ant reconf inactive | HEK293 Ca flux inactive | HEK293 Ca counter inactive | HEK293 Ca cntr2 inactive
Cc1ccc(C(=O)Nc2nc3ccccc3n3nnnc23)cc1	MrgX1 antagonist -11 | MrgX1 ant reconf 84% | HEK293 Ca flux inactive | HEK293 Ca counter inactive | HEK293 Ca cntr2 inactive
Cc1ccc(C(=O)Nc2ccc3c(c2)C(=O)N(C)C3=O)c(C)c1	MrgX1 antagonist -6.8 | MrgX1 ant reconf inactive | HEK293 Ca flux inactive | HEK293 Ca counter inactive | HEK293 Ca cntr2 inactive
O=C(O)/C=C/S(=O)(=O)c1ccc2ccccc2c1	none
CCOc1nc2cnccc2n(CC(=O)Nc2c(C)cccc2CC)c1=O	none
CC(C)OCCCNc1ncnc2c1[nH]c1ccccc12	MrgX1 antagonist -8.4 | MrgX1 ant reconf 52% | HEK293 Ca flux inactive | HEK293 Ca counter inactive | HEK293 Ca cntr2 inactive
CN(C(=O)COC(=O)c1cccnc1Nc1cccc(C(F)(F)F)c1)C1CCS(=O)(=O)C1 (centres undefined)	MrgX1 antagonist -5.74 | MrgX1 ant reconf inactive | HEK293 Ca flux inactive | HEK293 Ca counter inactive | HEK293 Ca cntr2 inactive
Cc1cc2cc3c(cc2nc1SCc1ccccn1)OCCO3	MrgX1 antagonist -6.5 | MrgX1 ant reconf inactive | HEK293 Ca flux inactive | HEK293 Ca counter inactive | HEK293 Ca cntr2 inactive
O=C(CCNC(=O)c1ccc(Br)cc1)NCc1cccnc1	none
CCOc1ccc(NC(=O)COC(=O)Cc2ccc(S(=O)(=O)N3CCOCC3)s2)cc1	none
